The source made the active and inactive calls. The calls are words filed in the database; no cut-off is given here.
Assays:
Trypsin (Homo sapiens) = Trypsin (Homo sapiens) (UniProt P07477+P07478+P35030); assay: Inhibition of TPCK-treated trypsin (unknown origin) at 10 uM preincubated for 10 mins prior to substrate addition measured for 30 mins by spectrophotometric analysis; type: protein assay
How it was run: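 Commercial colorimetric kit run per manufacturer; TPCK-treated trypsin (100 mU) in kit buffer, inhibitor at 10 µM; enzyme and inhibitor preincubated 10 min at room temperature before substrate addition.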

[1] = target: Histone deacetylase 2 (Homo sapiens) (UniProt Q92769); settings: at 10 µM;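 further: fluorescence readout of HDAC2 deacetylase activity, compound preincubated with HDAC2 5 min before substrate, signal read after 30 min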
Chain of Histone deacetylase 2 (Homo sapiens) (Q92769 whole entry): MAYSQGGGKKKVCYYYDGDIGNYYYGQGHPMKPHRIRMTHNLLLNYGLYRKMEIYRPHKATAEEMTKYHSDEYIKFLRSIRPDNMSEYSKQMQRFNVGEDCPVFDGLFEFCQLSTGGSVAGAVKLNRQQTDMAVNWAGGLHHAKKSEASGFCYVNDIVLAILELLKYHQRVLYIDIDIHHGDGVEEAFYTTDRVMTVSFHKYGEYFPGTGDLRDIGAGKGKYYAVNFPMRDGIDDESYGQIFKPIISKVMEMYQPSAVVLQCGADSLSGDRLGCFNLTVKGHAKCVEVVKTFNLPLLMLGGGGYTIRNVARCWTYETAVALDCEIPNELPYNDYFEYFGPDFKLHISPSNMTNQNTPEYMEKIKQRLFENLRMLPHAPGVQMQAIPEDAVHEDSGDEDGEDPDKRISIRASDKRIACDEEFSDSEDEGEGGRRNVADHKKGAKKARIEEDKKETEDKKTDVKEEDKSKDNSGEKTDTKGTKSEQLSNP

[2] = target: T1, 72 kDa type IV collagenase (Homo sapiens, UniProt P08253); assay: Inhibition of human recombinant MMP-2 using Mca-Pro-Leu-Gly-Leu-Dpa-Ala-Arg-NH2.AcOH as substrate at 10 uM preincubated for 30 mins prior to substrate addition measured for 30 mins by fluorescence assay relative to control
How it was run: (§1)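 Human recombinant MMP-2 (1.16 U) or MMP-12 (0.007 U) in 50 mM HEPES, 10 mM CaCl₂, 0.05% Brij-35, pH 7.5, preincubated with inhibitor 30 min at 37 °C; 4 µM OmniMMP peptide then added. Fluorescence rise (ex 320/em 400 nm) over 30 min, as percent of no-inhibitor wells. Triplicate assays, triplicate wells; mean ± SD.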
Target sequence in this assay (P08253 110-660 limits assumed): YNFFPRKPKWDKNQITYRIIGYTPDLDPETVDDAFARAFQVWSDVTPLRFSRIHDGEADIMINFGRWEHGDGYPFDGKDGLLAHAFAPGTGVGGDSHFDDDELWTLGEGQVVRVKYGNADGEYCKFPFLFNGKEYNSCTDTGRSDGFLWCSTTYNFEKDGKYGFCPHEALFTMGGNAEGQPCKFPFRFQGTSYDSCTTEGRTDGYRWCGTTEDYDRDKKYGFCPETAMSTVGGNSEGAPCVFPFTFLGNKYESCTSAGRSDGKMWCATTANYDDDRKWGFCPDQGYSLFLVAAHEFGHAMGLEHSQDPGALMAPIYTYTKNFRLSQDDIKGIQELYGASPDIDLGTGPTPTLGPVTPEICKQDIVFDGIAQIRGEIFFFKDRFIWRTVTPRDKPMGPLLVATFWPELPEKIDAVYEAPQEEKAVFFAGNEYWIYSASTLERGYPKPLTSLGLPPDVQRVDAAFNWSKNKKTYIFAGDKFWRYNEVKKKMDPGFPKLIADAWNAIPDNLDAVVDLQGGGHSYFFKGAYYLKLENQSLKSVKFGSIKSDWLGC

[3] = target: T2, Tyrosinase (Agaricus bisporus) (UniProt O42713); assay: Inhibition of mushroom tyrosinase assessed as L-DOPA conversion to melanin at 10 uM preincubated for 10 mins prior to substrate addition measured after 10 mins by spectrophotometric analysis
T2 sequence (whole entry): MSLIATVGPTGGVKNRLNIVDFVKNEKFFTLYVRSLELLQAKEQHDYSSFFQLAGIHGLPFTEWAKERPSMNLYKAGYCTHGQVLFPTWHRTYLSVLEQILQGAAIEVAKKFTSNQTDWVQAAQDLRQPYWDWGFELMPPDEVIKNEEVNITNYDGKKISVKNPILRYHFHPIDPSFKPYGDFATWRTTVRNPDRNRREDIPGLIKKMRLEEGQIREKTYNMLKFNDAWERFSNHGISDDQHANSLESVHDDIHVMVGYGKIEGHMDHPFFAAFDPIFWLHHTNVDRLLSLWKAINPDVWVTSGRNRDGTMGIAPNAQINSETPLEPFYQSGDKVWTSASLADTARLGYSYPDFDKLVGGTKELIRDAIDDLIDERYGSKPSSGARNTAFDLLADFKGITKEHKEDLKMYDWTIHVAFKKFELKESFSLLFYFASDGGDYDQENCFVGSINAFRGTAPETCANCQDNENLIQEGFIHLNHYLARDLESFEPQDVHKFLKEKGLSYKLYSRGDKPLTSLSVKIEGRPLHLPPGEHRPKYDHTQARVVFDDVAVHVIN
How it was run: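 Mushroom tyrosinase (30 U) in 10 mM NaH₂PO₄ pH 6.8 with 10 µM inhibitor, 10 min at room temperature; background A475 taken, L-DOPA (0.5 mM) added, A475 read again after 10 min and background subtracted. No-inhibitor wells set as 100% activity. Triplicate assays, triplicate wells; mean ± SD.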

[4] = target: T3, Macrophage metalloelastase (Homo sapiens, UniProt P39900); assay: Inhibition of human recombinant MMP-12 using Mca-Pro-Leu-Gly-Leu-Dpa-Ala-Arg-NH2.AcOH as substrate at 10 uM preincubated for 30 mins prior to substrate addition measured for 30 mins by fluorescence assay relative to control; how it was run: as §1
Target sequence in this assay (P39900 106-470 limits assumed): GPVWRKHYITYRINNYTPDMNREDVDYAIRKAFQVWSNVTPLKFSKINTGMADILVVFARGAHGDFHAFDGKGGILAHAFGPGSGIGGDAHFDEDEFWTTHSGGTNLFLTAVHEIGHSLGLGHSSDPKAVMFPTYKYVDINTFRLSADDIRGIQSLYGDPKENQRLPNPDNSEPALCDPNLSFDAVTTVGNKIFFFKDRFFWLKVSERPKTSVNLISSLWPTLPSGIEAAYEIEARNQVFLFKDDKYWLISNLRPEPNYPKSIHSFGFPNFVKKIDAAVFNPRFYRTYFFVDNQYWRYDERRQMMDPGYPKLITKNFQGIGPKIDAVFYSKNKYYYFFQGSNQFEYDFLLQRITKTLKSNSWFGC

Homo sapiens = organism: Homo sapiens; assay: Binding affinity to ferritin (unknown origin) assessed as removal of ferric ion at 1 mM measured for 1 hr by UV-vis spectrophotometric analysis
[5] = target: Angiotensin-converting enzyme (Homo sapiens) (UniProt P12821); assay: Inhibition of human recombinant ACE/CD143 somatic form using Mca-Pro-Leu-Gly-Leu-Dpa-Ala-Arg-NH2.AcOH as substrate at 10 uM preincubated for 10 mins prior to substrate addition measured for 30 mins by spectrophotometric analysis
Chain of Angiotensin-converting enzyme (Homo sapiens) (P12821 whole entry): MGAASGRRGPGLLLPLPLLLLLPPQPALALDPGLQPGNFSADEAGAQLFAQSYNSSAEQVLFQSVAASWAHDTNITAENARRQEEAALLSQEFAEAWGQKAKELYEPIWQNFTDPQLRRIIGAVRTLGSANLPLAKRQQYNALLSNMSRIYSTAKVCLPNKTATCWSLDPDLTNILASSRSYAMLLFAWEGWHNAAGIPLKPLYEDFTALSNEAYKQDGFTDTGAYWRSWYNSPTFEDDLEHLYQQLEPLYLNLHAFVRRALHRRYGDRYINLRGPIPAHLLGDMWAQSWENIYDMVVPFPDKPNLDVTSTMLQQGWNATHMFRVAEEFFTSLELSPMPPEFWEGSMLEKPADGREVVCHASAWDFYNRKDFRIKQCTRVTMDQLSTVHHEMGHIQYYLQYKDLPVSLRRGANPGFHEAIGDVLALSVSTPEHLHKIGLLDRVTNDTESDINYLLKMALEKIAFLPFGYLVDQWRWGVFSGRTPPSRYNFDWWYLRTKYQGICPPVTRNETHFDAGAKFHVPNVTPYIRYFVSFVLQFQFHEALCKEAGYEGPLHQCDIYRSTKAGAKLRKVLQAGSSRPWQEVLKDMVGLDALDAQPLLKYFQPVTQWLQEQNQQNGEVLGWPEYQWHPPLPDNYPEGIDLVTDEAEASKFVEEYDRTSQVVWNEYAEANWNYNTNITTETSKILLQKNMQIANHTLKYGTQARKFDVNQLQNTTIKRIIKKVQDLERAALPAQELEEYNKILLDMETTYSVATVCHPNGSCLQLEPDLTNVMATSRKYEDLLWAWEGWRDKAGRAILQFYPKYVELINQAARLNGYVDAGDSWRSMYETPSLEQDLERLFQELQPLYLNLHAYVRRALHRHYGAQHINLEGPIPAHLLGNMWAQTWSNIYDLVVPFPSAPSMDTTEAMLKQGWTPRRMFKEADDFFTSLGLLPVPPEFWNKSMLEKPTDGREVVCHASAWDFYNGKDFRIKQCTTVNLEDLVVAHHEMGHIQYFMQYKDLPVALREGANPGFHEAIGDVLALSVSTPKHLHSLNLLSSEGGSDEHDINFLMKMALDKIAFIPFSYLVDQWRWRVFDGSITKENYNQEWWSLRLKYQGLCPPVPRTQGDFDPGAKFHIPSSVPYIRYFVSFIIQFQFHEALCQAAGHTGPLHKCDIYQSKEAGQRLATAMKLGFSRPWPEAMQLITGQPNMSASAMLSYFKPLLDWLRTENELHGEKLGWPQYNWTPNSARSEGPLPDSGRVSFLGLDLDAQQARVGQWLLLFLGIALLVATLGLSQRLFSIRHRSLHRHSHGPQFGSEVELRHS
How it was run: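 Human recombinant somatic ACE/CD143 (20 ng) in 50 mM MES pH 6.5 with inhibitor at 10 µM, preincubated 10 min at 37 °C; OmniMMP fluorogenic peptide (4 µM) then added. Fluorescence (ex 320/em 400 nm) read over 30 min. Data normalized to uninhibited enzyme; triplicate assays, each inhibitor in triplicate; mean ± SD.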

[6] = Inhibition of MMP (unknown origin); design: species or system Homo sapiens
[7] = target: Matrix metalloproteinase-9 (Homo sapiens, UniProt P14780); assay: Inhibition of MMP-9 (unknown origin)
Chain of Matrix metalloproteinase-9 (P14780 whole entry): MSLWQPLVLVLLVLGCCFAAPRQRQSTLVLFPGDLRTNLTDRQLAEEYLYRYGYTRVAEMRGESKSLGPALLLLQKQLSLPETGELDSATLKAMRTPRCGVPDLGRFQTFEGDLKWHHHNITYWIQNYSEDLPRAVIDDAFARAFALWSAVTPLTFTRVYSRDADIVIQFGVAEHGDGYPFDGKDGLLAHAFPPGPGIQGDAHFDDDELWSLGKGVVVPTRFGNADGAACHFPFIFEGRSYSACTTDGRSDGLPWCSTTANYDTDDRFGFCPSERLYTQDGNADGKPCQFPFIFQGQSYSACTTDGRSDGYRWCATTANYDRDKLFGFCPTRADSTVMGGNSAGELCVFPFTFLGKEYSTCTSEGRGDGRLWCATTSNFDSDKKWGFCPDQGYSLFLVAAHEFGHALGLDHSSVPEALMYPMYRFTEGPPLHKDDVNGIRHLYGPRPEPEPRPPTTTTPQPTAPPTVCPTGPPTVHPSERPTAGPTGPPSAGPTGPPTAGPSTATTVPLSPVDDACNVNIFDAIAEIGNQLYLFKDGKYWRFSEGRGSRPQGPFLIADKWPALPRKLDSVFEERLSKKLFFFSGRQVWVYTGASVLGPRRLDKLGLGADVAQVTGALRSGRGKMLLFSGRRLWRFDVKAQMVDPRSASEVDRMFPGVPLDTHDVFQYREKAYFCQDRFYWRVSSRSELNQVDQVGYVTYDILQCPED

[8] = target: T1, 72 kDa type IV collagenase; assay: Inhibition of human recombinant MMP-2 using Mca-Pro-Leu-Gly-Leu-Dpa-Ala-Arg-NH2.AcOH as substrate preincubated for 30 mins prior to substrate addition measured for 30 mins by fluorescence assay
How it was run: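 Human recombinant MMP-2 (1.16 U) in 50 mM HEPES, 10 mM CaCl₂, 0.05% Brij-35, pH 7.5, is preincubated with inhibitor at 37 °C for 30 min. 4 µM OmniMMP substrate then starts the reaction. Fluorescence (ex 320/em 400 nm) is followed for 30 min. Activity is the fluorescence increase relative to no-inhibitor wells, as a percentage. Three assays, each in triplicate; mean ± SD.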
Target sequence in this assay (P08253 whole entry): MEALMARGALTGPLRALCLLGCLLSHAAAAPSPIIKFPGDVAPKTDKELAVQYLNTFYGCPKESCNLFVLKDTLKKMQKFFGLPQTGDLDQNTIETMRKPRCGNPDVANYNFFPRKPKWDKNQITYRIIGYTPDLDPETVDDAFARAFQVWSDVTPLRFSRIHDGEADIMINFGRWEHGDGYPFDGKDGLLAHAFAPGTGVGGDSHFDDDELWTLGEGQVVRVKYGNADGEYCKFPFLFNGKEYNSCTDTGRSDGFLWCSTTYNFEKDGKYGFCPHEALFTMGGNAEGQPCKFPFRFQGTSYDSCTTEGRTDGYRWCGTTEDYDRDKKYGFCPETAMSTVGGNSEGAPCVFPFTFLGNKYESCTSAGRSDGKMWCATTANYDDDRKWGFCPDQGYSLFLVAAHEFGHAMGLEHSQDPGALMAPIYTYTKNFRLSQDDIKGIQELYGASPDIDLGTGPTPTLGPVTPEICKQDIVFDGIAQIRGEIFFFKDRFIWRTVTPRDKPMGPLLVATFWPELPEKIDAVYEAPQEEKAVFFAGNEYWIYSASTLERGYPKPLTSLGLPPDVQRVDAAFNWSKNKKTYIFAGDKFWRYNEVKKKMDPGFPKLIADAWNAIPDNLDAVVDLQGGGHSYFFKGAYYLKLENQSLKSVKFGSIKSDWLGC

[9] = target: T3, Macrophage metalloelastase; assay: Inhibition of human recombinant MMP-12 using Mca-Pro-Leu-Gly-Leu-Dpa-Ala-Arg-NH2.AcOH as substrate preincubated for 30 mins prior to substrate addition measured for 30 mins by fluorescence assay
How it was run: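 Human recombinant MMP-12 (0.007 U) was preincubated with inhibitor at 37 °C for 30 min in 50 mM HEPES, 10 mM CaCl₂, 0.05% Brij-35, pH 7.5. OmniMMP substrate was then added, and fluorescence (ex 320/em 400 nm) was followed for 30 min. Activity is the fluorescence increase relative to no-inhibitor wells (set to 100%). Triplicate assays, each with triplicate inhibitor wells; mean ± SD.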
Target sequence in this assay (P39900 whole entry): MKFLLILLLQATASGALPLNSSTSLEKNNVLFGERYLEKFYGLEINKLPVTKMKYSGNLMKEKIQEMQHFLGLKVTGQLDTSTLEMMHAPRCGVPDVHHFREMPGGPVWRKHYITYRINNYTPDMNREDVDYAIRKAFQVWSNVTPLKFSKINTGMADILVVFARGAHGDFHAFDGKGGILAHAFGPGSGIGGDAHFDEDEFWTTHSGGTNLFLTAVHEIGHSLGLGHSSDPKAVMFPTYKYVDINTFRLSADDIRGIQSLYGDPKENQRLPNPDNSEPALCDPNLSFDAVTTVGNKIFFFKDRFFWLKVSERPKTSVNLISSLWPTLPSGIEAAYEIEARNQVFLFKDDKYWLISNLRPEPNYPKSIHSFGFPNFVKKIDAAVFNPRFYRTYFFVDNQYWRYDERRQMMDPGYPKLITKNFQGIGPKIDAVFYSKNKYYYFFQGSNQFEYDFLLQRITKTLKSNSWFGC

C[C@H](CS)C(=O)N1CCC[C@H]1C(=O)O
inhibition (Trypsin (Homo sapiens)): inactive
inhibition [1]: inactive
inhibition [2]: < 10%
inhibition [3]: inactive
inhibition [4]: Active

CC(=O)N(O)CCCCCNC(=O)CCC(=O)N(O)CCCCCNC(=O)CCC(=O)N(O)CCCCCN
inhibition (Trypsin (Homo sapiens)): inactive
inhibition [1]: inactive
Activity (Homo sapiens): Active
inhibition [2]: Active
inhibition [3]: inactive
inhibition [4]: Active

O=C(CCCCCCC(=O)Nc1ccccc1)NO
inhibition (Trypsin (Homo sapiens)): inactive
inhibition [2]: < 25%
inhibition [5]: Active
inhibition [3]: inactive
inhibition [4]: < 25%

O=C(/C=C/c1ccc(Cl)cc1Cl)NO
inhibition (Trypsin (Homo sapiens)): inactive
inhibition [1]: Active
inhibition [2]: < 25%
inhibition [3]: inactive
inhibition [4]: < 25%

CC(c1cc2ccccc2s1)N(O)C(N)=O (centres undefined)
inhibition (Trypsin (Homo sapiens)): inactive
inhibition [1]: inactive
inhibition [2]: Active
inhibition [3]: inactive
inhibition [4]: Active

CC(=O)Nc1nnc(S(N)(=O)=O)s1
inhibition (Trypsin (Homo sapiens)): inactive
inhibition [1]: inactive
inhibition [2]: Active
inhibition [3]: inactive
inhibition [4]: Active

COc1ccc(S(=O)(=O)N(Cc2cccnc2)[C@@H](C(=O)NO)C(C)C)cc1 [CGS-27023A]
inhibition (Trypsin (Homo sapiens)): inactive
inhibition [1]: inactive
IC50 [6]: 8 nM
inhibition [2]: 95%
inhibition [5]: Active
inhibition [3]: inactive
inhibition [4]: 95%

CC(/C=C/C(=O)NO)=C\[C@@H](C)C(=O)c1ccc(N(C)C)cc1
inhibition [1]: Active

O=C(O)[C@H](Cc1ccccc1)NS(=O)(=O)c1ccc(-c2ccccc2)cc1
IC50 [7]: 310 nM
inhibition (Trypsin (Homo sapiens)): inactive
inhibition [1]: inactive
inhibition [2]: Active
inhibition [5]: inactive
inhibition [3]: inactive
IC50 [8]: 240 nM
inhibition [4]: Active

O=C(NCc1ccc(-c2ccccc2)cc1)c1cccc(=O)n1O
inhibition (Trypsin (Homo sapiens)): inactive
inhibition [1]: inactive
IC50 [9]: 18 nM
inhibition [2]: 80%
inhibition [5]: Active
inhibition [3]: inactive
inhibition [4]: 100%

Cc1nc(C(=O)NCc2ccc(F)cc2)c(O)c(=O)[nH]1
inhibition (Trypsin (Homo sapiens)): inactive
inhibition [1]: inactive
inhibition [2]: 50%
inhibition [3]: inactive
inhibition [4]: Active

— ChEMBL document CHEMBL2434956, “Investigating the selectivity of metalloenzyme inhibitors” (J Med Chem, 2013)
